# From ChEMBL document CHEMBL5113464, “A multi-pronged evaluation of aldehyde-based tripeptidyl main protease inhibitors as SARS-CoV-2 antivirals” (Eur J Med Chem, 2022)
# What was measured:
# [1] = target: T1, Replicase polyprotein 1ab (Severe acute respiratory syndrome coronavirus 2, UniProt P0DTD1); assay: Inhibition of eGFP fused SARS-CoV2 main protease transfected in HEK293T/17 cells incubated for 72 hrs by fluorescence based flow cytometry analysis; assay type: cell-based
# [2] = target: T1, Replicase polyprotein 1ab; assay: Inhibition of His/SUMO tagged SARS-CoV2 main protease expressed in Escherichia coli BL21 (DE3) cells using Dabcyl-KTSAVLQSGFRKME-Edans as substrate preincubated for 30 mins followed by substrate addition and measured after 30 mins by fluorescence plate reader analysis
# SARS-CoV-2 [3] = assay: Antiviral activity against SARS-Cov2 USA-WA1/2020 infected in African green monkey Vero E6 cells assessed as viral plaque reduction measured after 3 days by plaque reduction neutralization test; assay type: functional, organism-based; settings: Severe acute respiratory syndrome coronavirus 2, USA-WA1/2020, Vero C1008, 72 h
# SARS-CoV-2 [4] = assay: Antiviral activity against SARS-Cov2 Beta infected in African green monkey Vero E6 cells assessed as viral plaque reduction measured after 3 days by plaque reduction neutralization test; assay type: functional, organism-based; settings: Severe acute respiratory syndrome coronavirus 2, Beta, Vero C1008, 72 h
# SARS-CoV-2 [5] = assay: Antiviral activity against SARS-Cov2 Delta infected in African green monkey Vero E6 cells assessed as viral plaque reduction measured after 3 days by plaque reduction neutralization test; assay type: functional, organism-based; settings: Severe acute respiratory syndrome coronavirus 2, Delta, Vero C1008, 72 h
# [6] = Cytotoxicity against HEK293T/17 cells by MTT assay; assay type: toxicity, cell-based; settings: human
# In short: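 MTT viability assay in 293T cells. CC50 is derived from cytotoxicity curves of compound concentration versus viability.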
Compound,EC50 [1],IC50 [2],EC50 (SARS-CoV-2 [3]),EC50 (SARS-CoV-2 [4]),EC50 (SARS-CoV-2 [5]),CC50 ([6]; hek293t/17),CC50 ([6]; HEK293T/17 cells)
CC(C)[C@H](NC(=O)OCc1ccccc1)C(=O)N[C@@H](Cc1cccs1)C(=O)N[C@H](C=O)C[C@@H]1CCNC1=O,Nd(Insoluble),Nd(Insoluble),–,–,–,–,–
CC(C)C[C@H](NC(=O)[C@@H](NC(=O)OCc1cccc(Cl)c1)[C@@H](C)OC(C)(C)C)C(=O)N[C@H](C=O)C[C@@H]1CCNC1=O,–,–,1900 nM,650 nM,1600 nM,183000 nM,–
C[C@@H](OC(C)(C)C)[C@H](NC(=O)OCc1ccccc1)C(=O)N[C@@H](CC1CC1)C(=O)N[C@H](C=O)C[C@@H]1CCNC1=O,–,–,1200 nM,1800 nM,1100 nM,–,> 200000 nM
CC(C)[C@H](NC(=O)OCc1cccc(Cl)c1)C(=O)N[C@@H](CC1CCCCC1)C(=O)N[C@H](C=O)C[C@@H]1CCNC1=O,–,–,> 5000 nM,> 5000 nM,3200 nM,114000 nM,–
C[C@@H](OC(C)(C)C)[C@H](NC(=O)OCc1ccccc1)C(=O)N[C@@H](CC(C)(C)C)C(=O)N[C@H](C=O)C[C@@H]1CCNC1=O,–,–,1200 nM,1200 nM,580 nM,–,> 200000 nM
C[C@@H](OC(C)(C)C)[C@H](NC(=O)OCc1cccc(Cl)c1)C(=O)N[C@@H](CC1CCCCC1)C(=O)N[C@H](C=O)C[C@@H]1CCNC1=O,–,–,2200 nM,1600 nM,870 nM,130000 nM,–
CC(C)(C)C[C@H](NC(=O)[C@@H](NC(=O)OCc1ccccc1)C(C)(C)C)C(=O)N[C@H](C=O)C[C@@H]1CCNC1=O,–,–,> 5000 nM,710 nM,5000 nM,–,> 200000 nM
"CC(OC(C)(C)C)[C@H](NC(=O)OCc1ccccc1)C(=O)N[C@@H](CC1CCCCC1)C(=O)N[C@H](C=O)C[C@@H]1CCNC1=O (single isomer, unassigned)",–,–,–,–,–,109000 nM,–
